# Shown are actives, neighbours in structure and some others; about 3.1% of the full set was active somewhere.
# F508del corr: correctors of CFTR F508del function in bronchial epithelial cells | actives 0.36% (n = 350,000) | activity (quench increase), % at 7.58 µM | AID 720511 | CFBE cells, YFP halide quenching; stimulated with forskolin plus potentiator P3; % fluorescence drop versus neutral controls;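 active means mean added fluorescence quench of at least 8% versus neutral control, with both replicates also reaching 8%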;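 further: cells transiently co-express mutant CFTR-F508del with the halide-sensitive YFP; corrector assay measuring rescue of mutant channel to the surface after 24 h compound exposure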
# Cneo AK release: Cryptococcus neoformans lysis via adenylate kinase release; C. neoformans lysis, adenylate kinase release luminescence, 4 h; normalised: neutral wells 0, clomiphene wells 100; lysis activity, % at 15 µM; actives 0.2% (n = 360,000);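 active means mean lysis activity across replicates of at least 80%, whatever share of replicates individually reach that level; inactive means mean lysis activity below 80%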
#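 Assay system: Cryptococcus neoformans yeast cells / Dosing: single-point compound dose / Timing: 4 h at 37 °C static, read 1 h later / Measured by: luminescence of released adenylate kinase using an AK detection reagent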
# GSIS activator: GLuc luminescence reporter in INS-1E cells, primary screen for activators of glucose-dependent secretion of insulin; INS-1E GLuc reporter insulin secretion, 2-3 h; activation, % at 16.6 µM; actives 0.61% (n = 370,000); AID 743287;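 active means lowest replicate activation of at least 40%, so every replicate reaches that level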;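 further: 0% = median of neutral control wells and 100% = median of IBMX positive control wells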
# HIV Env fusion: HIV envelope-mediated fusion inhibition | HeLa-JRFL Env/CEM21 cell fusion, luciferase | inhibition, % at 12.3 µM | actives 1.1% (n = 360,000);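 active means mean replicate inhibition score of at least 50 and every replicate individually at or above 50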;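 further: 0% = plate neutral controls and 100% = maraviroc near 300 nM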
# rRNA inh HTS: selective bacterial rRNA inhibition in E. coli; actives 1.6% (n = 350,000); GFP signal change (wild-type ribosome), % (no concentration beside the values); E. coli WT GFP vs humanized-ribosome RFP mutants, fluorescence, 24 h; stronger effect = lower value; DMSO median 0, no signal -100;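 active means significant combined selectivity score with lowered wild-type GFP, culture density cut under 30%, mutant RFP and density less affected; inactive means any of these conditions unmet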
# miR-122 sensor: miR-122 inhibition in Huh7 cells | Huh7 miR-122 Renilla luciferase sensor, 48 h; neutral wells = 0, positive control = 100 | actives 0.3% (n = 340,000) | activation (reporter increase), % at 12.5 µM;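 active means mean replicate activation score at least 90 and every replicate individually at or above 90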;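 further: higher luciferase means less miR-122 activity so hits act as miR-122 inhibitors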
# Starred values were filed as active, the others as inactive; ? = inconclusive; . = no result given; ! = a repeat was not active; [ ] = another dose, or the depositor's remark.
SMILES,F508del corr,Cneo AK release,GSIS activator,HIV Env fusion,rRNA inh HTS,miR-122 sensor
CCC(=O)Nc1ccc2c(c1)C(=O)N(C)C[C@@H](OC)[C@@H](C)CN(CCc1ccccc1)[C@H](C)CO2,5,-3,-2,-20[16.7 µM],1,-9[16.7 µM]
CCCNC(=O)[C@H]1[C@H](CO)[C@H]2Cn3c(ccc(-c4ccc(F)cc4)c3=O)[C@@H]1N2Cc1ccccc1F,1,-4,-21,.,-4,0[16.7 µM]
CN(C)C(=O)C[C@H]1CC[C@@H]2[C@H](COC[C@H](O)CN2Cc2ccc(C(F)(F)F)cc2)O1,3,1,5,-8[16.7 µM],-1,5[16.7 µM]
COC(=O)CN1C(=S)N(c2ccc(Cl)cc2)C(=O)C1CC(=O)Nc1ccc(F)cc1 (centres undefined),.,.,-56,-2,-25*,.
CCCOc1ccc(Br)cc1CSC(=N)N,5,0,-3,62*,-13,.
CCc1cc2c(COC(=O)c3cc(S(=O)(=O)N4CCOCC4)ccc3F)cc(=O)oc2cc1O,0,0,.,.,12,0
CO[C@H](CN(C)S(=O)(=O)c1ccc(F)cc1)[C@@H](C)CN(C(=O)Nc1ccccc1F)[C@H](C)CO,0,5,-13,13[16.7 µM],2,.
O=C1C=CN(C2OC(CO)C(O)C2O)C(=O)C1 (centres undefined),9.7*,.,18,65*,7,.
C[C@H](CO)N1C[C@H](C)[C@@H](CN(C)C(=O)NC2CCCC2)OCc2cnnn2CCCC1=O,.,.,2,.,1,.
C[C@H](CO)N1C[C@H](C)[C@@H](CN(C)Cc2ccc(Cl)c(Cl)c2)Oc2c(NS(=O)(=O)c3ccccc3)cccc2C1=O,0,-3,-32,33[16.7 µM],-2,106*![16.7 µM]
O=C(C[C@@H]1CC[C@H]2[C@@H](COC[C@H](O)CN2C(=O)Cc2ccccc2)O1)NC1Cc2ccccc2C1,0,2,5,11[16.7 µM],5,-5[16.7 µM]
COCC#Cc1cnc2c(c1)C(=O)N([C@@H](C)CO)C[C@@H](C)[C@@H](CN(C)S(=O)(=O)c1cn(C)cn1)O2,3,2,9,-16[16.7 µM],3,2[16.7 µM]
N#CCc1nn2c(-c3ccccc3)ccnc2c1C#N,2,3,46*,1,5,0
CCNS(=O)(=O)c1ccc2c3c(cccc13)C(=O)N2,.,1,.,-47,.,148*
CC(C)NC(=O)N(C)C[C@@H]1Oc2c(NS(C)(=O)=O)cccc2C(=O)N(C)C[C@@H]1C,.,.,12,.,2,.
O=S(=O)(c1ccccc1)c1cnn(-c2ccccc2)c1-c1ccc(F)cc1,.,3,.,?,.,18
CC(=O)N1CC[C@@H]2[C@H]1c1cc(-c3ccccc3)ccc1N(C)[C@H]2CO,-6,-7,14,.,4,5[16.7 µM]
COc1cc(SC)ccc1C(=O)NCCc1c[nH]c2ccccc12,0,2,-25,-15,-18,-6
C[C@@H]1CCCCO[C@H](CN(C)C(=O)c2ccncc2)[C@H](C)CN([C@@H](C)CO)C(=O)c2cc(NS(=O)(=O)c3cn(C)cn3)ccc2O1,-3,0,32,7[16.7 µM],4,-1[16.7 µM]
Cc1noc(C)c1NC(=O)N(C)C[C@@H]1Oc2ccc(NC(=O)C3CCCCC3)cc2CC(=O)N([C@@H](C)CO)C[C@@H]1C,2,6,6,2[16.7 µM],2,-5[16.7 µM]
Cc1cccc(C(=O)NNC(=O)c2ccc(-c3ccccc3)cc2)c1,.,6,99*,.,.,35
Cc1c(C(=O)O)oc2ccc(S(=O)(=O)N3CCCC3)cc12,-1,6,23,-5,19,3
C[C@H]1CN([C@@H](C)CO)C(=O)c2cc(C#CCN(C)C)cnc2O[C@@H]1CN(C)C(=O)NC1CCCC1,6,-1,1,-20[16.7 µM],1,13[16.7 µM]
O=C(C[C@H]1CC[C@@H]2[C@H](COC[C@@H](O)CN2S(=O)(=O)c2ccccc2)O1)Nc1ccc(-c2ccccc2)cc1,8.3*,-3,-4,.,4,4[16.7 µM]
C[C@H](CO)N1C[C@H](C)[C@@H](CN(C)S(=O)(=O)c2cn(C)cn2)Oc2ccc(NC(=O)Nc3cccc4ccccc34)cc2C1=O,0,0,3,.,2,-3[16.7 µM]
SMILES,F508del corr,Cneo AK release,GSIS activator,HIV Env fusion,rRNA inh HTS,miR-122 sensor
COc1cccc(-c2ccc([C@@H]3[C@H]4CN(C(=O)CN5CCOCC5)CC(=O)N4[C@H]3CO)cc2)c1,1,.,-1,.,0,.
COc1cccc(CNC(=O)c2cccnc2Sc2ccccc2)c1,0,0,48*,-19,3,-7
Cc1ccc2nc(Cl)nc(-c3ccccc3)c2c1,2,-3,51*,16,8,-1
COc1ccc(S(=O)(=O)Nc2ccccc2C(=O)NCc2cccnc2)cc1C,-2,1,35,-1,-3,0
O=C(C[C@@H]1C[C@@H]2c3cc(NC(=O)C4CCOCC4)ccc3O[C@@H]2[C@@H](CO)O1)NCc1ccc2c(c1)OCO2,1,-4,14,-24[16.7 µM],2,3[16.7 µM]
CCNC(=O)CN(c1ccccc1OC)S(=O)(=O)c1cccs1,.,1,13,-8,.,-3
O=C(NNS(=O)(=O)c1cccc(Cl)c1)c1cc(-c2ccc(F)cc2)nc2ccccc12,-1,0,-19,24,-19*,-4
S=C(Nc1ccc(Cl)c(Cl)c1)NC1CCCCC1,-1,.,-51,.,-58,159*
CC12CCC(=O)C=C1CCC1C2CCC2(C)C1CC1C3C(=O)N(Cc4ccccc4)C(=O)C3CC(=O)C12 (centres undefined),1,-2,.,61*,-13,.
CN(C)c1cccc2c1c(NC(=O)Nc1ccccc1)nn2C,0,.,9,15,-18*,0
COc1ccc(C2=NOC(C(=O)NCc3ccc(F)cc3)C2)cc1OC (centres undefined),8.7*,-2,35,.,-18,40
Cc1cc(C)cc(NC(=O)Nc2cc(S(=O)(=O)N(C)C)ccc2C)c1,.,-1,-18,16,-23*,12
CCS(=O)c1scc(-c2ccc(Cl)cc2)c1C#N (centres undefined),-2,.,8,39,-32*,.

# High-throughput results deposited in PubChem BioAssay by Broad Institute.
